From PubChem BioAssay
Shown are actives, neighbours in structure and some others; about 3.3% of the full set was active somewhere.
SENP6 inh – inhibitors of human SENP6 protease; Recombinant SENP6 catalytic domain, aminoluciferin luminescence; inhibition, % at 10 µM; actives 1.8% (n = 330,000); Q9GZR1;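 active means inhibition above about 50% at the single tested dose, limit read from the data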
Target sequence (Q9GZR1 628-1112 limits assumed): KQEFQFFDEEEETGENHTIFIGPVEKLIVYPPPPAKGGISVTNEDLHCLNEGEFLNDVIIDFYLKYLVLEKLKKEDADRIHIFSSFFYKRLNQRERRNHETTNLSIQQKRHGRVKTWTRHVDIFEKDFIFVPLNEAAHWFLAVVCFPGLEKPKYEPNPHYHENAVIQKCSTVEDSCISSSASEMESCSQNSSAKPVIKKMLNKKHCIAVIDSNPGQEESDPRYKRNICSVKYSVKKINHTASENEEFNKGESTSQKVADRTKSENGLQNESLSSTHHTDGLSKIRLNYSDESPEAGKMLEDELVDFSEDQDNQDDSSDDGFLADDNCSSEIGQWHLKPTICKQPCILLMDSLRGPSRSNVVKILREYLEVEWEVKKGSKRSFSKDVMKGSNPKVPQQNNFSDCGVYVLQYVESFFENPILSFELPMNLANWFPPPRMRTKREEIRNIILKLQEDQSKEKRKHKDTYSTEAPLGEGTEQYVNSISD
SENP8 block-1 – SENP8 (human) protease inhibition | recombinant SENP8, Nedd8 substrate fluorescence | inhibition, % at 20 µM | actives 0.64% (n = 360,000); in the data active means inhibition mostly above about 40%, no sharp cut-off; inactive means mostly below about 27%
SENP1 FRET inh – inhibitors of human SENP1 SUMO protease catalytic domain; inhibition, % at 10 µM; AID 624204; recombinant SENP1 catalytic domain, CyPet-SUMO1-YPet FRET cleavage; actives 0.21% (n = 360,000);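 active means inhibition at least 30% at 10 µM, raw YFP signal under a set limit, fluorescence ratio 0.5 to 1.5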
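Assay system: hSENP1 catalytic domain, recombinant. Amount: SENP1 enzyme, 20 pM final. Schedule: 50 min reaction, RT, dark. Technique: FRET, CFP and YFP emission. Control set: no-enzyme wells low, DMSO-plus-enzyme wells high control.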
SENP7 inh – SENP7 protease inhibition. AID 434973. Q9BQF6. inhibition, % at 5 µM. recombinant SENP7, Z-RLRGG-aminoluciferin luminescence, 40 min. actives 1.5% (n = 330,000);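 active means inhibition above about 50% at the single test dose, limit read from the data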
NRP1-CendR mod – alters CendR peptide binding to human NRP-1 | FAM-RPARPAR peptide binding to NRP-1, fluorescence polarization | inhibition, % at 25 µM | O14786 | AID 602438 | actives 0.85% (n = 360,000);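 active means inhibition or corrected inhibition above about 18%, plus a signal ratio from 0.5 to 1.5, limit read from the data, passing the limit was not always enough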
SENP8 block-2 – inhibitors of human SENP8 protease | Q96LD8 | purified SENP8, Z-RLRGG-aminoluciferin cleavage, luminescence | inhibition, % at 10 µM | actives 1.2% (n = 330,000); in the data active means inhibition above about 50%
A number is an active result; . = inactive; / = no result given; ! = a repeat was not active.

SMILES	SENP6 inh	SENP8 block-1	SENP1 FRET inh	SENP7 inh	NRP1-CendR mod	SENP8 block-2
COc1ccc(C(=O)Nc2ncc3c(n2)CC(c2ccco2)CC3=O)cc1 (stereo unspecified)	.	.	.	.	36	.
C#CCOCCOCCOCCNc1nc(N2CCN(C(=O)Cn3cc(CC(C)O)nn3)CC2)nc(N2CCN(C(=O)[C@H]([C@@H](C)CC)n3cc(CCCN=C(N)N)nn3)CC2)n1 (stereo partly specified)	.	.	.	.	.	.
COc1ccc([C@H]2C[C@H](O)[C@@H](n3cc(C4CC4)nn3)CN2C(=O)C2CCCCC2)cc1	/	.	.	/	.	/
c1ccn2c(SCc3ccc4c(c3)OCO4)nnc2c1	.	.	.	.	24	.
CC(C)CNC(=O)c1cccc2c(-c3cccc(C(N)=O)c3)coc12	/	.	.	/	.	/
COc1cc(C(=O)OC(C)C(=O)NC2CCCCC2C)c([N+](=O)[O-])cc1OC (stereo unspecified)	.	.	.	.	.	.
COCCNc1nc(-c2cc(-c3ccccc3)on2)cc(C(C)C)n1	.	.	.	.	26.5	.
O=C(NCc1ccccc1)c1ccc(N2CCC3(CC2)CC(c2ccc(Cl)cc2)=NO3)c([N+](=O)[O-])c1	.	.	.	.	30.9	.
O=[N+]([O-])c1cccc(-c2nnc(-c3ccccc3)o2)c1	.	.	.	.	.	.
CCCCCNC(=O)c1ccc2c(=O)[nH]c3c(C(=O)NCC4CCCO4)sc(=S)n3c2c1 (stereo unspecified)	.	.	52	.	.	.
CC1(C(=O)Nc2ccc3nc[nH]c3c2)CCN1C(=O)C1(c2ccccc2)CCCC1 (stereo unspecified)	/	.	.	/	.	/
CCN1CCN(C2=C(NS(=O)(=O)c3ccccc3)C(=O)c3ccccc3C2=O)CC1	.	57.9	.	.	.	.
Cc1cc(=S)cc(C)n1CCCO	.	.	.	.	32	.
CCC(C)C(CO)NCCCn1cnc2c(OC)ncnc21 (stereo unspecified)	/	.	.	/	.	/
Cc1ccc(-n2ncc3c(=O)n(CC(N)=O)cnc32)cc1C	.	.	.	.	.	.
Cc1cccc(CN2CCN([C@H]3CS(=O)(=O)N[C@@H]3COCc3ccccc3)CC2)c1	/	.	.	/	26	/
Cc1cccc(-c2nsc(SCC(=O)c3ccc(Cl)cc3)n2)c1	.	.	.	.	45	.
CCN(CCCNC(=O)CNC(=O)c1nn(-c2ccc(OC)cc2OC)c(=O)c2ccccc12)c1cccc(C)c1	.	.	.	.	25.1	.
COc1cccc(CC(=O)OCC(=O)N(C)CC(=O)Nc2ccccc2Cl)c1	.	.	.	.	19.9	.
Cc1nc(N)nc(Nc2ccc(C#N)cc2)c1Br	.	.	.	.	16.6	.
COc1ccc(-c2cnn(-c3ccccc3)c2N)cc1OC	.	.	.	.	.	.
COC1=C(Br)C(=O)c2ncccc2C1=O	/	105	.	/	36	/
CC(=O)c1c(C)[nH]c(C(=O)OCC(=O)NCc2cccs2)c1C	.	.	.	.	21	.
CCOC(=O)C1=C(N)Oc2cc(O)ccc2C1c1cccc(Cl)c1 (stereo unspecified)	.	.	.	.	27	.
C[C@H]1CCC[C@]2(O[C@H](CCO)C[C@H](O)[C@H]2O)O1	.	.	.	.	29	.
SMILES	SENP6 inh	SENP8 block-1	SENP1 FRET inh	SENP7 inh	NRP1-CendR mod	SENP8 block-2
COc1cccc(Cn2c(C(C)n3c(C)nc4ccccc43)nc3ccccc32)c1 (stereo unspecified)	/	.	.	/	.	/
Cc1ccc(C(=O)COC(=O)c2cc(Cl)ccc2O)cc1[N+](=O)[O-]	.	.	.	.	44.6	.
COC(=O)C[C@H]1C=C[C@@H](NC(=O)c2ccncc2)[C@@H](CO)O1	/	.	.	/	.	/
CC(C)C[C@@H]1CN(CCCC[C@H]2CNC(=O)C(=O)N2CCC2CCCCC2)C(=O)C(=O)N1CCc1ccc(O)cc1	/	.	.	/	.	/
CCOC(=O)N1CCN(C(=O)C[C@@H]2C[C@@]3(C(=O)OCC)CCC=C3N(Cc3cccc4ccccc34)C2=O)CC1	/	.	.	/	.	/
CC(C)(C)OC(=O)N1CCN(C(=O)c2[nH]cnc2C(=O)NCc2ccccc2)CC1	.	.	.	.	33.4	.
Cc1noc(C)c1C(=O)Nc1ccc(N(C)C)cc1	.	.	.	.	.	.
CN1CCN(S(=O)(=O)c2ccc(NC(=O)c3cccs3)cc2)CC1	.	.	.	.	22	.
COc1ccc2c(CN3CCCCCCC3)cc(=O)oc2c1	/	.	.	/	.	/
O=C(O)/C(=C\c1ccccc1)c1ccc2ccccc2c1	.	.	.	.	20.7	.
N#Cc1ccc(Oc2ccc(C#N)c(C#N)c2)cc1C#N	/	.	.	/	.	/
CC(=O)/C(N=Nc1ccc(OC(F)(F)F)cc1)=C(\C)O	.	.	.	.	.	.
Cc1cccc(C)c1Cn1c(C)c(C(=O)NCc2ccc([N+](=O)[O-])cc2)sc1=O	/	.	.	/	.	/
O=C(Cc1csc(NC(=O)Nc2ccc(Cl)cc2)n1)NCc1cccnc1	.	.	.	.	34	.
COc1ccc(OC)c(NC(=O)C2CC(=O)N(c3ccc(Br)cc3)C2)c1 (stereo unspecified)	.	.	.	.	25.7	.
CCOC(=O)C1(C)CCN1C(=O)c1ccccc1 (stereo unspecified)	/	.	.	/	.	/
COc1ccc(NC(=O)/C=C/c2ccco2)cn1	.	.	.	.	.	.
CC(=O)Nc1sc2c(c1-c1nc3ccccc3s1)CN(C(C)C)CC2	.	.	.	.	.	.
O=S1(=O)CCOCCN1Cc1ccccc1	.	.	.	.	.	.
CN(C)S(=O)(=O)c1ccc(NC(=O)c2ccccn2)cc1	.	.	.	.	.	.
O=C(CSc1nnc2ccccn12)Nc1cccc(-c2nc3ccccc3s2)c1	.	.	.	63	.	.
CCOC(=O)C1(C)CCN1C(=O)c1ccc(N(C)C)cc1 (stereo unspecified)	/	.	.	/	.	/
CCCc1ccc(C(=O)NC(=O)c2ccccc2O)cc1	72.9	.	.	.	.	61.8
O=C(COC(=O)c1cc(=O)[nH]c2ccccc12)c1ccc(Br)cc1	.	.	.	.	.	.
Cc1ccc(C)c(S(=O)(=O)N(C)c2ccc(OC(=O)C3CCN(C(=O)Nc4ccccc4)CC3)cc2)c1	/	.	.	/	25.2	/
O=C(CSc1nnnn1-c1ccccc1)N1CCc2ccccc2C1	.	.	.	.	.	.
COc1ccc(NC(=O)Nc2cc(C)cc(C)c2)cn1	.	.	.	.	.	.
COc1cccc(/C=N/Nc2ncccc2[N+](=O)[O-])c1OC	99	.	.	98	.	95
CN(C)CC/C=C1/c2ccccc2Sc2ccc(Cl)cc21	.	.	.	.	26.9!	.
COc1cccc2c1C(=O)c1c(O)c3c(c(O)c1C2=O)C[C@@](O)(C(=O)CO)C[C@@H]3OC1CC(N)C(O)C(C)O1 (stereo partly specified)	/	94.0	.	/	.	/
